Measured values from different studies.
Each line is one published result; the experiments were not run side by side. pEC50, pIC50: −log10 of the molar value.
Effect on: cell growth or viability

Cc1nc(NC(=O)N2CCC[C@H]2C(N)=O)sc1-c1ccnc(C(C)(C)C(F)(F)F)c1  pEC50 (HGC-27; ATP luminescence; 5 days): 4.70
Cc1n[nH]c2ccc3nc(-c4ccc(C(=O)NCCN(C)C)cc4)c4c(c3c12)CCCC4  GI50 (Kasumi 1; 72 h): 0.148 µM
C[C@H](Nc1ccc2c(c1)OCCn1cc(N3C(=O)OC[C@H]3C(F)F)nc1-2)C(N)=O  pEC50 (HGC-27; ATP luminescence; 5 days): 6.92
Cc1n[nH]c2ccc3nc(-c4ccc(C(=O)NCCN(C)C)cc4F)c4c(c3c12)CCCCC4  GI50 (Kasumi 1; 72 h): 0.397 µM
Cc1nc(Nc2ncc(C(=O)Nc3c(C)cccc3Cl)s2)cc(N2CC[C@H](O)C2)n1  inhibition (Toledo; ATP luminescence; 10 µM; 72 h): 50%
COc1cccc2c1C(=O)c1c(O)c3c(c(O)c1C2=O)C[C@@](O)(C(=O)CO)C[C@@H]3O[C@H]1C[C@H](N)[C@H](O)[C@H](C)O1  pIC50 (SW480; MTT; 72 h): 7.05
NNc1nc2c(Cl)cc(Cl)cc2c(=O)n1-c1ccc(F)cc1  pIC50 (SW480; MTT; 48 h): 4.28
C=C1CC[C@@H]2[C@](C)(CO)[C@H](O)CC[C@@]2(C)[C@@H]1C/C=C1/C(=O)OC[C@H]1O  pIC50 (SW480; MTT; 72 h): 5.38
CCN(CC)c1ccc(C=NNC(=O)CSc2nc3ccccc3c(=O)n2Cc2ccc(S(N)(=O)=O)cc2)c(O)c1  GI50 (NCI/ADR-RES; SRB): > 100 µM
